Sampled rows, rich in hits. Any-hit rate of the full collection: about 2%.
PLC-beta3 inh – PLC-beta3 (human) inhibition, primary screen | Q01970 | Purified PLC-beta3, fluorogenic substrate, fluorescence | inhibition, % at 12.2 µM | hit rate 0.18% among 370,000 | AID 720704;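 note: 0% = median of compound wells on plate and 100% = full blocker control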
IMP-1 inhibitor – blocks Pseudomonas aeruginosa IMP-1 metallo-beta-lactamase. purified IMP-1, nitrocefin hydrolysis, epi-absorbance fluorescence. inhibition, % at 5.6 µM. hit rate 0.45% among 290,000. AID 1556;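 active = inhibition above the mean plus 3 SD of all compounds in the same screening run, cut at about 4.5% in these data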;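 note: 0% = IMP-1 with DMSO and 100% = DMSO wells lacking enzyme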
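Material – recombinant IMP-1 enzyme, purified · Amount – IMP-1 0.2 nM before substrate addition · Medium – HEPES buffer pH 7.1 with ZnSO4 and Brij 35 · Timing – 25 °C, 15 min preincubation, 25 min reaction · Measured by – plate fluorescence quenching by hydrolysis product, ex 480/em 530 nm · Read-out – percent enzyme inhibition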
VIM-2 inh – inhibitors of Pseudomonas aeruginosa VIM-2 metallo-beta-lactamase; purified VIM-2, nitrocefin hydrolysis, epi-absorbance fluorescence; inhibition, % at 5.6 µM; hit rate 0.89% among 290,000; AID 1527;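 active = inhibition above the mean of all tested compounds plus 3 SD, cutoff set per screening run, cut at about 7.5% in these data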;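 note: red hydrolysis product quenches plate fluorescence so inhibitors raise well fluorescence; 0% = enzyme with DMSO and 100% = DMSO without enzyme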
PvdQ inh – P. aeruginosa PvdQ acylase inhibition; purified PvdQ acylase, fluorescence plate reader; AID 488965; inhibition, % at 10 µM; hit rate 0.063% among 340,000; in the data active = inhibition above about 30%, passing the limit was not always enough;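 note: 0% = vehicle neutral wells and 100% = reference inhibitor wells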
PLCg1 inh – PLC-gamma1 (human) inhibition, primary screen | P19174 | purified PLC-gamma1, fluorogenic substrate, fluorescence | inhibition, % at 12.2 µM | hit rate 0.84% among 370,000 | AID 720700; in the data active = inhibition above about 9.5%
PLCg1 ctr – counter-screen for PLC-beta3 inhibitors: inhibitors of human PLC-gamma1; purified PLC-gamma1, fluorogenic substrate, fluorescence; hit rate 3.1% among 3,300; AID 743258; shares compounds with PLCg1 inh; inhibition, % at 12.3 µM; in the data active = inhibition above about 9.5%
PLCb3 confirm – human PLC-beta3 inhibition, confirmation; shares compounds with PLCg1 inh; purified PLC-beta3, fluorogenic substrate fluorescence; inhibition, % at 12.3 µM; hit rate 1% among 3,300
* hit, by the source's call; i = inactive; · = no result shown; ! = a repeat was not active. Cut-off read from the data, not from the text of the source, unless noted: active = inhibition above about 11%; inactive = the rest.

SMILES	PLC-beta3 inh	IMP-1 inhibitor	VIM-2 inh	PvdQ inh	PLCg1 inh	PLCg1 ctr	PLCb3 confirm
CCOc1ccc(NC(=O)c2cccc(NC(=O)c3ccccc3)c2)cc1	-5	-3	-3	-8	11*	-5	-1
Clc1ccccc1Cn1ccc2ccc(-c3ccc4ccn(Cc5ccccc5Cl)c4c3)cc21	-74	·	·	·	-52	·	·
O=C(N=C1c2ccccc2CN1c1ccccc1)c1cccc([N+](=O)[O-])c1	-6	-1	1	-10	5	·	·
CNc1ccccc(C(=O)/C=C/c2ccccc2OC)c1=O	-76	2	-2	-11	-60	·	·
O=C(CCS(=O)(=O)c1cccs1)Nc1ccc(C(=O)NCc2ccc(F)cc2)cc1	10	-2	-2	5	9.6*	-9	-2
N#Cc1cccc(OC[C@@H](O)CN2CCC(C(O)(c3ccccc3)c3ccccc3)CC2)c1	3	·	·	·	2	·	·
COC(=O)c1cccc(OCCCN2CCC(C(O)(c3ccccc3)c3ccccc3)CC2)c1	5	·	·	·	9.7*	-2	-5
CCCCC(=O)Nc1ccc(C)c(O)c1	11*	0	1	-10	9.6*	1	2
O=C(Nc1ccc(NC(=O)c2cccs2)cc1)c1cccs1	10	-4	-2	-3	0	·	·
O=[N+]([O-])c1ccc(-c2c(O)c3ccccc3c3nc4ccccc4nc23)cc1	11*	-2	-1	2	8	-2	-3
COc1cccc(NC(=O)N(Cc2cc3cc(C)cc(C)c3[nH]c2=O)CC2COCCO2)c1 (stereo unspecified)	10	-4	-3	-19	11*	-7	-4
O=S(=O)(Nc1ccccc1)N1CCCCC1	13*	·	·	-1	11*	-5	2
O=[N+]([O-])c1cccc2ccc(/C=C/c3ccc(Cl)cc3)nc12	2	0	-1	12	5	·	·
Cc1oc2c(cc(NS(=O)(=O)c3ccc(Cl)cc3)c3ccccc32)c1C(=O)O	-23	2	0	-11	-11	·	·
COc1cccc(/C=N/N2CCN(C)CC2)c1	-2	-3	-2	-3	0	·	·
CCn1c(SCC(=O)N2CCCc3ccccc32)nc2ccccc2c1=O	1	-1	-1	0	2	·	·
CN(CCc1ccccc1)C(=O)c1ccc(NC(=O)Cc2ccc(NC(=O)C3CCN(C(=O)C4CCCC4)CC3)cc2)cc1	5	·	·	-1	10*	7	3
C=CCN(C(=O)CNC(=O)c1ccco1)C(C(=O)NC1CCCCC1)c1ccc(F)cc1 (stereo unspecified)	4	-3	-3	-13	10*	-5	-2
O=C1CC(CC(=O)N/N=C/c2ccccc2[N+](=O)[O-])=NN1	-1	-2	-3	-17	13*	-5	-1
O=S1(=O)c2ccc(N3CCN(Cc4ccccc4F)CC3)cc2Oc2ccccc2CN1Cc1cn(Cc2cccc(C(F)(F)F)c2)nn1	-4	·	·	·	-1	·	·
Cn1cc(C(=O)NC2C3CC4CC(C3)CC2C4)cn1 (stereo unspecified)	2	-2	-3	-11	12*	-4	-6
CCCc1cc(=O)oc2cc(OCC(=O)NC3CCN(Cc4ccccc4)CC3)ccc12	-11	-1	3	-13	-2	·	·
Cc1ccc(S(=O)(=O)N2CCN(CC(=O)NC3CCCc4ccccc43)CC2)cc1C (stereo unspecified)	5	-1	-4	-11	11*!	-3	0
COC(=O)c1ccc(OCCOc2ccccc2)cc1	1	-4	-4	-12	11*	-7	-4
Cc1ccnc(NC(=O)CCc2c(C)nc3ncnn3c2C)c1	1	1	-2	-4	-1	·	·
SMILES	PLC-beta3 inh	IMP-1 inhibitor	VIM-2 inh	PvdQ inh	PLCg1 inh	PLCg1 ctr	PLCb3 confirm
Cc1ccc(C(=O)N2CCN(S(=O)(=O)c3ccc(C)c([N+](=O)[O-])c3)C2)cc1	7	-3	-3	-15	10*	-2	-1
COC(=O)c1cc2c(c3c4cc(F)ccc4n(S(=O)(=O)c4ccc(C)cc4)c13)C(=O)N(Cc1ccccc1)C2	-9	·	·	·	-3	·	·
COc1ccc(NC(=O)c2cccc(NC(=O)c3ccccc3)c2)cc1	-5	-2	-3	4	-3	·	·
O=c1cc2c(=O)oc3cc(O)c(O)oc3c2c(O)c1O	-39	1	3	-5	33*	-279	-322
O=C(NCc1ccc(C(=O)N2CCCC2)cc1)c1cccc(Br)c1	2	·	·	·	-1	·	·
COC(=O)c1scc(C)c1-n1ccc(C(=O)C(=O)N(C)C)c1	13*	-1	0	-5	7	-4	-1
